The values that follow come from ChEMBL document CHEMBL1153465, “C5-Modified nucleosides exhibiting anticancer activity” (Bioorg Med Chem Lett, 2009).

Format in all cases: functional
In experiment [1] the test system is HCT-15. In words: Cytotoxicity against human HCT15 cells at 10 uM by SRB assay. The essentials: (§1)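 Growth inhibition measured at one fixed test concentration by sulforhodamine B assay. Cells were kept in RPMI 1640 plus 5% fetal bovine serum at 37 °C under humidified 5% CO₂. Adriamycin served as positive control. Results are given as […] of cancer cell growth.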

Experiment [2] concerns MDA-MB-231. The experiment is described as follows: Cytotoxicity against human MDA-MB-231 cells at 10 uM by SRB assay. In a few lines:
as §1

The test system of experiment [3] is NCI-H23. In words: Cytotoxicity against human NCI-H23 cells at 10 uM by SRB assay. In a few lines: as §1
On the technique in general: The SRB assay estimates cell density from bound dye.

Experiment [4] relates to PC-3. In words: Cytotoxicity against human PC3 cells at 10 uM by SRB assay. The essentials:
as §1

Experiment [5] relates to HCT-15. The experiment is described as follows: Cytotoxicity against human HCT15 cells by SRB assay.
Experiment [6] concerns MDA-MB-231. The experiment is described as follows: Cytotoxicity against human MDA-MB-231 cells by SRB assay.
Experiment [7] has as its system NCI-H23. In words: Cytotoxicity against human NCI-H23 cells by SRB assay.
In the next experiment the test system is NUGC-3. In words: Cytotoxicity against human NUGC3 cells by SRB assay.
The subject of experiment [8] is PC-3. In words: Cytotoxicity against human PC3 cells by SRB assay.
Another experiment deals with ACHN. The experiment is described as follows: Cytotoxicity against human ACHN cells by SRB assay.

Turning to `CC(=O)OC[C@H]1O[C@@H](n2cc(-c3cc(-c4ccc(C(C)C)cc4)no3)c(=O)[nH]c2=O)C[C@@H]1OC(C)=O`, the growth, % of control at 10 µM in the experiment on HCT-15 [1] worked out at 80.9%; in the experiment on MDA-MB-231 [2], 83.2%; in the experiment on NCI-H23 [3], 108%; in the experiment on PC-3 [4], 50.3%.
Turning to `CC(=O)OC[C@H]1O[C@@H](n2cc(-c3cc(-c4ccc(C(C)(C)C)cc4)no3)c(=O)[nH]c2=O)C[C@@H]1OC(C)=O`, the growth, % of control at 10 µM in the experiment with HCT-15 [1] was determined as 53.8%; in the experiment with MDA-MB-231 [2], 69.3%; with NCI-H23 [3], 112%; in the experiment on PC-3 [4], 27.5%.
The like results for `CCc1ccc(Cn2cc(-c3cn([C@H]4C[C@H](OC(C)=O)[C@@H](COC(C)=O)O4)c(=O)[nH]c3=O)nn2)cc1` were, in that order, 88%, 97.7%, 77.2% and 91.2%.
With `CCc1ccc(-c2cc(-c3cn([C@H]4C[C@H](OC(C)=O)[C@@H](COC(C)=O)O4)c(=O)[nH]c3=O)on2)cc1`, the growth, % of control at 10 µM turned out to be 92.2% in the experiment on HCT-15 [1], 97.4% with MDA-MB-231 [2], 92.7% in the experiment on NCI-H23 [3] and 62.8% in the experiment with PC-3 [4].
With `CC(=O)OC[C@H]1O[C@@H](n2cc(-c3cn(Cc4ccccc4)nn3)c(=O)[nH]c2=O)C[C@@H]1OC(C)=O`, the growth, % of control at 10 µM was 92.3% in the experiment on HCT-15 [1], 102% with MDA-MB-231 [2], 98.2% in the experiment on NCI-H23 [3] and 92.1% in the experiment on PC-3 [4].
Turning to `CC(=O)OC[C@H]1O[C@@H](n2cc(-c3cc(C)no3)c(=O)[nH]c2=O)C[C@@H]1OC(C)=O`, the growth, % of control at 10 µM in the experiment with HCT-15 [1] worked out at 102%; in the experiment with MDA-MB-231 [2], 106%; with NCI-H23 [3], 101%; in the experiment on PC-3 [4] it was 92.4%.
As for `CCCCCc1cc(-c2cn([C@H]3C[C@H](OC(C)=O)[C@@H](COC(C)=O)O3)c(=O)[nH]c2=O)on1`, the growth, % of control at 10 µM turned out to be 98.7% with HCT-15 [1], 91.5% in the experiment with MDA-MB-231 [2], 88.9% in the experiment with NCI-H23 [3] and 93.9% in the experiment on PC-3 [4].
For `CC(C)(C)c1ccc(Cn2cc(-c3cn([C@H]4C[C@H](O)[C@@H](CO)O4)c(=O)[nH]c3=O)nn2)cc1`, in that order: 96.9%, 106%, 95% and 92.3%.
Take `CCCCCCCCc1cc(-c2cn([C@H]3C[C@H](O)[C@@H](CO)O3)c(=O)[nH]c2=O)on1`: the growth, % of control at 10 µM in the experiment on HCT-15 [1] worked out at 88.2%; in the experiment with MDA-MB-231 [2], 96.7%; with NCI-H23 [3] it was 120%; with PC-3 [4], 77.3%.
Consider `CCCCc1ccc(-c2cc(-c3cn([C@H]4C[C@H](OC(C)=O)[C@@H](COC(C)=O)O4)c(=O)[nH]c3=O)on2)cc1`, for which the growth, % of control at 10 µM in the experiment with HCT-15 [1] amounted to 71.4%; in the experiment with MDA-MB-231 [2], 72.2%; in the experiment with NCI-H23 [3] it was 97.4%; in the experiment with PC-3 [4], 30.4%.
For `CC(C)(C)c1ccc(-c2cc(-c3cn([C@H]4C[C@H](O)[C@@H](CO)O4)c(=O)[nH]c3=O)on2)cc1`, the growth, % of control at 10 µM is 79.8% with HCT-15 [1], 102% in the experiment on MDA-MB-231 [2], 98.9% in the experiment with NCI-H23 [3] and 87.9% with PC-3 [4].
With `O=c1[nH]c(=O)n([C@H]2C[C@H](O)[C@@H](CO)O2)cc1-c1cn(Cc2ccccc2)nn1`, the growth, % of control at 10 µM with HCT-15 [1] amounted to 88.3%; with MDA-MB-231 [2] it was 103%; in the experiment with NCI-H23 [3] it was 97.5%; in the experiment with PC-3 [4], 92.1%.
`CC(=O)OC[C@H]1O[C@@H](n2cc(-c3cn(Cc4ccc(C(C)C)cc4)nn3)c(=O)[nH]c2=O)C[C@@H]1OC(C)=O`: the growth, % of control at 10 µM was 96.5% with HCT-15 [1], 98.1% with MDA-MB-231 [2], 86.7% with NCI-H23 [3] and 91.3% in the experiment on PC-3 [4].
For `CC(=O)OC[C@H]1O[C@@H](n2cc(-c3cc(-c4ccccc4)no3)c(=O)[nH]c2=O)C[C@@H]1OC(C)=O`, in that order: 92.2%, 95%, 91.4% and 85.5%.
Consider `CC(=O)OC[C@H]1O[C@@H](n2cc(-c3cn(Cc4ccc(C(C)(C)C)cc4)nn3)c(=O)[nH]c2=O)C[C@@H]1OC(C)=O`, for which the growth, % of control at 10 µM stood at 94.2% in the experiment with HCT-15 [1], 105% with MDA-MB-231 [2], 106% in the experiment with NCI-H23 [3] and 90.4% in the experiment on PC-3 [4].
For `CCCc1cc(-c2cn([C@H]3C[C@H](OC(C)=O)[C@@H](COC(C)=O)O3)c(=O)[nH]c2=O)on1`, in that order: 98.8%, 102%, 96.9% and 88.1%.
What is called GI50 is the concentration giving 50% growth inhibition. High values mean less potent growth inhibition, low ones more potent growth inhibition. `COc1cccc2c1C(=O)c1c(O)c3c(c(O)c1C2=O)C[C@@](O)(C(=O)CO)C[C@@H]3O[C@H]1C[C@H](N)[C@H](O)[C@H](C)O1` [DOXORUBICIN]: the GI50 is 1640 nM with HCT-15 [5]; 610 nM with MDA-MB-231 [6]; 510 nM in the experiment with NCI-H23 [7]; 250 nM with NUGC-3; 730 nM with PC-3 [8]; 410 nM in the experiment with ACHN.
